Experimental data: ChEMBL document CHEMBL1671620, “Mutations in the fks1 gene in Candida albicans, C. tropicalis, and C. krusei correlate with elevated caspofungin MICs uncovered in AM3 medium using the method of the European Committee on Antibiotic Susceptibility Testing” (2008)
Values after ≈ are worked out from the molar mass of the structure shown.

Columns and labels:
[1] = test system: Candida albicans; experiment: Antifungal activity against Candida albicans isolate 15 expressing wild type 1,3-beta-glucan synthase grown on AM3 media after 48 hrs by EUCAST microdilution method; format: functional; conditions: isolate 15, 24 h, in the assay text read “24 hrs” for “48 hrs”
Method in brief: (§1)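 EUCAST (AFST-EUCAST) broth microdilution with caspofungin at 0.015 to 8 μg/ml final, in AM3 with glucose added to 2% final. Final inoculum was 10⁵ yeast cells/ml, with microplates prepared in batches and stored at −20°C. Plates were incubated at 35°C in humid ambient air and read spectrophotometrically after shaking at 24 h and 48 h. MIC was ≥50% growth reduction versus drug-free well; 90% end point also read at both times.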

[2] = test system: Candida albicans; experiment: Antifungal activity against Candida albicans isolate 25 expressing wild type 1,3-beta-glucan synthase grown on AM3 media after 48 hrs by EUCAST microdilution method; format: functional; conditions: isolate 25, 24 h, in the assay text read “after 24 hrs” for “after 48 hrs”; method in brief: as §1
[3] = test system: Candida albicans; experiment: Antifungal activity against Candida albicans isolate 3 expressing wild type 1,3-beta-glucan synthase grown on AM3 media after 48 hrs by EUCAST microdilution method; format: functional; conditions: isolate 3, 24 h, in the assay text read “after 24 hrs” for “after 48 hrs”; method in brief: as §1
[4] = test system: Candida albicans; experiment: Antifungal activity against Candida albicans isolate 4 expressing wild type 1,3-beta-glucan synthase grown on AM3 media after 48 hrs by EUCAST microdilution method; format: functional; conditions: isolate 4, 24 h, in the assay text read “after 24 hrs” for “after 48 hrs”; method in brief: as §1
[5] = test system: Candida albicans; experiment: Antifungal activity against Candida albicans isolate 5 expressing wild type 1,3-beta-glucan synthase grown on AM3 media after 48 hrs by EUCAST microdilution method; format: functional; conditions: isolate 5, 24 h, in the assay text read “after 24 hrs” for “after 48 hrs”; method in brief: as §1
[6] = test system: Candida albicans; experiment: Antifungal activity against Candida albicans isolate 8 expressing wild type 1,3-beta-glucan synthase grown on AM3 media after 48 hrs by EUCAST microdilution method; format: functional; conditions: isolate 8, 24 h, in the assay text read “after 24 hrs” for “after 48 hrs”; method in brief: as §1
[7] = test system: Candida albicans; experiment: Antifungal activity against Candida albicans isolate 13 expressing wild type 1,3-beta-glucan synthase grown on AM3 media after 48 hrs by EUCAST microdilution method; format: functional; conditions: isolate 13, 24 h, in the assay text read “after 24 hrs” for “after 48 hrs”; method in brief: as §1
[8] = test system: Candida albicans; experiment: Antifungal activity against Candida albicans isolate 12 expressing wild type 1,3-beta-glucan synthase grown on AM3 media after 48 hrs by EUCAST microdilution method; format: functional; conditions: isolate 12, 24 h, in the assay text read “after 24 hrs” for “after 48 hrs”; method in brief: as §1
[9] = test system: Candida tropicalis; experiment: Antifungal activity against Candida tropicalis ATCC 750 expressing wild type 1,3-beta-glucan synthase grown on AM3 media after 48 hrs by EUCAST microdilution method; format: functional; conditions: ATCC 750, 24 h, in the assay text read “24 hrs” for “48 hrs”; method in brief: as §1
[10] = test system: Candida albicans; experiment: Antifungal activity against Candida albicans isolate 4 expressing wild type 1,3-beta-glucan synthase grown on RPMI media after 24 hrs by EUCAST microdilution method; conditions: isolate 4, 24 h
[11] = test system: Candida albicans; experiment: Antifungal activity against Candida albicans isolate 5 expressing wild type 1,3-beta-glucan synthase grown on RPMI media after 24 hrs by EUCAST microdilution method; conditions: isolate 5, 24 h
[12] = test system: Candida albicans; experiment: Antifungal activity against Candida albicans isolate 6 expressing wild type 1,3-beta-glucan synthase grown on RPMI media after 24 hrs by EUCAST microdilution method; conditions: isolate 6, 24 h
[13] = test system: Candida albicans; experiment: Antifungal activity against Candida albicans isolate 9 expressing wild type 1,3-beta-glucan synthase grown on RPMI media after 24 hrs by EUCAST microdilution method; conditions: isolate 9, 24 h
[14] = test system: Candida albicans; experiment: Antifungal activity against Candida albicans isolate 25 expressing wild type 1,3-beta-glucan synthase grown on RPMI media after 24 hrs by EUCAST microdilution method; conditions: isolate 25, 24 h
[15] = test system: Candida albicans; experiment: Antifungal activity against Candida albicans isolate 11 expressing wild type 1,3-beta-glucan synthase grown on RPMI media after 24 hrs by EUCAST microdilution method; conditions: isolate 11, 24 h
[16] = test system: Candida albicans; experiment: Antifungal activity against Candida albicans isolate 14 expressing wild type 1,3-beta-glucan synthase grown on RPMI media after 24 hrs by EUCAST microdilution method; conditions: isolate 14, 24 h
[17] = test system: Candida albicans; experiment: Antifungal activity against Candida albicans isolate 18 expressing wild type 1,3-beta-glucan synthase grown on RPMI media after 24 hrs by EUCAST microdilution method; conditions: isolate 18, 24 h
[18] = test system: Candida tropicalis; experiment: Antifungal activity against Candida tropicalis isolate 1 expressing wild type 1,3-beta-glucan synthase grown on RPMI media after 24 hrs by EUCAST microdilution method; conditions: isolate 1, 24 h
[19] = test system: Candida albicans; experiment: Antifungal activity against Candida albicans isolate B311 expressing wild type 1,3-beta-glucan synthase grown on RPMI media after 24 hrs by EUCAST microdilution method; conditions: isolate B311, 24 h
[20] = test system: Pichia kudriavzevii; experiment: Antifungal activity against Candida krusei isolate 1 harboring 1,3-beta-glucan synthase HS1 point mutant grown on RPMI media after 24 hrs by EUCAST microdilution method; conditions: isolate 1, 24 h
[21] = test system: Candida albicans; experiment: Antifungal activity against Candida albicans isolate 19 harboring 1,3-beta-glucan synthase HS1 point mutant grown on AM3 media after 24 hrs by EUCAST microdilution method; conditions: isolate 19, 24 h
[22] = test system: Candida albicans; experiment: Antifungal activity against Candida albicans isolate 22 harboring 1,3-beta-glucan synthase HS1 point mutant grown on AM3 media after 24 hrs by EUCAST microdilution method; conditions: isolate 22, 24 h
[23] = test system: Candida albicans; experiment: Antifungal activity against Candida albicans isolate 24 harboring 1,3-beta-glucan synthase HS1 point mutant grown on AM3 media after 24 hrs by EUCAST microdilution method; conditions: isolate 24, 24 h
[24] = test system: Candida albicans; experiment: Antifungal activity against Candida albicans isolate 19 harboring 1,3-beta-glucan synthase HS1 point mutant grown on RPMI media after 24 hrs by EUCAST microdilution method; conditions: isolate 19, 24 h
[25] = test system: Candida albicans; experiment: Antifungal activity against Candida albicans isolate 22 harboring 1,3-beta-glucan synthase HS1 point mutant grown on RPMI media after 24 hrs by EUCAST microdilution method; conditions: isolate 22, 24 h
[26] = test system: Candida tropicalis; experiment: Antifungal activity against Candida tropicalis isolate 2 harboring 1,3-beta-glucan synthase HS1 point mutant grown on AM3 media after 24 hrs by EUCAST microdilution method; conditions: isolate 2, 24 h
[27] = test system: Candida tropicalis; experiment: Antifungal activity against Candida tropicalis isolate 2 harboring 1,3-beta-glucan synthase HS1 point mutant grown on RPMI media after 24 hrs by EUCAST microdilution method; conditions: isolate 2, 24 h

## CC[C@H](C)C[C@H](C)CCCCCCCCC(=O)N[C@H]1C[C@@H](O)[C@@H](NCCN)NC(=O)[C@@H]2[C@@H](O)CCN2C(=O)[C@H]([C@H](O)CCN)NC(=O)[C@H]([C@H](O)[C@@H](O)c2ccc(O)cc2)NC(=O)[C@@H]2C[C@@H](O)CN2C(=O)[C@H]([C@@H](C)O)NC1=O [CASPOFUNGIN]
[1]
  MIC: 0.03 µg/mL (≈ 0.0274 µM)
[2]
  MIC: 0.03 µg/mL (≈ 0.0274 µM)
[3]
  MIC: 0.06 µg/mL (≈ 0.0549 µM)
[4]
  MIC: 0.03 µg/mL (≈ 0.0274 µM)
[5]
  MIC: 0.03 µg/mL (≈ 0.0274 µM)
[6]
  MIC: 0.03 µg/mL (≈ 0.0274 µM)
[7]
  MIC: 0.03 µg/mL (≈ 0.0274 µM)
[8]
  MIC: 0.03 µg/mL (≈ 0.0274 µM)
[9]
  MIC: 0.06 µg/mL (≈ 0.0549 µM)
[10]
  MIC: 0.5 µg/mL (≈ 0.457 µM)
[11]
  MIC: 0.5 µg/mL (≈ 0.457 µM)
[12]
  MIC: 0.5 µg/mL (≈ 0.457 µM)
[13]
  MIC: 0.5 µg/mL (≈ 0.457 µM)
[14]
  MIC: 0.25 µg/mL (≈ 0.229 µM)
[15]
  MIC: 0.5 µg/mL (≈ 0.457 µM)
[16]
  MIC: 1 µg/mL (≈ 0.915 µM)
[17]
  MIC: 1 µg/mL (≈ 0.915 µM)
[18]
  MIC: 2 µg/mL (≈ 1.83 µM)
[19]
  MIC: 0.5 µg/mL (≈ 0.457 µM)
[20]
  MIC: 8 µg/mL (≈ 7.32 µM)
[21]
  MIC: 0.5 µg/mL (≈ 0.457 µM)
[22]
  MIC: 1 µg/mL (≈ 0.915 µM)
[23]
  MIC: 16 µg/mL (≈ 14.6 µM)
[24]
  MIC: 1 µg/mL (≈ 0.915 µM)
[25]
  MIC: 2 µg/mL (≈ 1.83 µM)
[26]
  MIC: 1 µg/mL (≈ 0.915 µM)
[27]
  MIC: 2 µg/mL (≈ 1.83 µM)
